Measured values: ChEMBL document CHEMBL4270603, “Computer-aided drug discovery: Novel 3,9-disubstituted eudistomin U derivatives as potent antibacterial agents” (Eur J Med Chem, 2018)
pKd: −log10 of the molar value. Converted amounts (≈) assume the structure as drawn. The source made the active and inactive calls. No cut-off for these calls is given here.

Assays:
Staphylococcus aureus [1] = experiment: Antibacterial activity against Staphylococcus aureus CGMCC 1.8721 measured after 12 to 14 hrs; type: functional
Procedure, shortened: (§1)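 Twofold (double) dilution method for in vitro antibacterial activity, with fosfomycin sodium, ciprofloxacin and propineb as positive controls.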

Staphylococcus aureus [2] = experiment: Antibacterial activity against methicillin-resistant Staphylococcus aureus ATCC 43300 measured after 12 to 14 hrs; type: functional
Procedure, shortened: (§2)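 In vitro double dilution method, run alongside fosfomycin sodium, ciprofloxacin and propineb as positive controls.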

Bacillus cereus [3] = experiment: Antibacterial activity against Bacillus cereus CGMCC 1.1846 measured after 12 to 14 hrs; type: functional; procedure, shortened: as §1
Ralstonia solanacearum [4] = experiment: Antibacterial activity against Ralstonia solanacearum CGMCC 1.12711 measured after 12 to 14 hrs; type: functional; procedure, shortened: as §2
Staphylococcus aureus [5] = experiment: Potency index, ratio of ciprofloxacin MIC to test compound MIC for methicillin-resistant Staphylococcus aureus ATCC 43300; type: functional
Bacillus cereus [6] = experiment: Potency index, ratio of ciprofloxacin MIC to test compound MIC for Bacillus cereus CGMCC 1.1846; type: functional
Ralstonia solanacearum [7] = experiment: Potency index, ratio of propineb MIC to test compound MIC for Ralstonia solanacearum CGMCC 1.12711; type: functional
Staphylococcus aureus [8] = experiment: Bactericidal activity against Staphylococcus aureus assessed as disruption of bacterial membrane at 1.5625 micromol/l after 1 hr by Hoechst/propidium iodide staining based fluorescence microscopic analysis; type: functional, organism-based
Procedure, shortened: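 S. aureus cells were incubated with compound for 1 h, then dual-stained with Hoechst and propidium iodide and imaged by fluorescence microscopy, with untreated cells as the control. Hoechst enters intact cells and gives blue fluorescence. PI gives red fluorescence only when the membrane is disrupted. Blue, red and merged channels were compared.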

Staphylococcus aureus [9] = experiment: Induction of morphological changes in Staphylococcus aureus assessed as appearance of rough cell surface at 1.5625 micromol/l after 1 hr by scanning electron microscopic analysis; type: functional, organism-based
Procedure, shortened: (§3)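 Cell-surface morphology of compound-treated S. aureus was imaged by scanning electron microscopy and compared with an untreated blank group.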

Staphylococcus aureus [10] = experiment: Induction of morphological changes in Staphylococcus aureus assessed as appearance of irregular cell surface at 1.5625 micromol/l after 1 hr by scanning electron microscopic analysis; type: functional, organism-based; procedure, shortened: as §3
Staphylococcus aureus [11] = experiment: Induction of morphological changes in Staphylococcus aureus assessed as disruption of cell membrane at 0.5 MIC after 1 hr by transmission electron microscopic analysis; type: functional, organism-based; conditions: 0.5 M
Procedure, shortened: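 S. aureus cells were exposed to compound for 1 h, then imaged by transmission electron microscopy for cell-membrane boundary integrity, with untreated cells as the comparison.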

Calf thymus DNA = experiment: Binding affinity to calf thymus DNA by isothermal titration calorimetric method; type: nucleic-acid assay, Bos taurus
Procedure, shortened: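 DNA was titrated with compound by isothermal titration calorimetry at 298 K. Heat flow was recorded over time, and thermodynamic constants were obtained by fitting to an independent binding model.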

Structure (SMILES) | MIC (Staphylococcus aureus [1]) [µM] | MIC (Staphylococcus aureus [2]) [µM] | MIC (Bacillus cereus [3]) [µM] | MIC (Ralstonia solanacearum [4]) [µM] | also measured
COC(=O)c1cc2c3ccccc3n(Cc3ccc(C(F)(F)F)cc3)c2c(-c2cn(C(C)=O)c3ccccc23)n1 | > 100 | > 100 | > 100 | > 100 | –
COC(=O)c1cc2c3ccccc3n(Cc3cccc(C(F)(F)F)c3)c2c(-c2cn(C(C)=O)c3ccccc23)n1 | > 100 | > 100 | > 100 | > 100 | –
COC(=O)c1cc2c3ccccc3n(Cc3cccc(F)c3)c2c(-c2cn(C(C)=O)c3ccccc23)n1 | > 100 | > 100 | > 100 | > 100 | –
C[C@@H]1O[C@@H]1P(=O)(O)O [PHOSPHOMYCIN DISODIUM] | 100 | 50 | 25 | 50 | –
OCc1cc2c3ccccc3n(Cc3ccccc3C(F)(F)F)c2c(-c2c[nH]c3ccccc23)n1 | 50 (≈ 23.6 µg/mL) | 100 (≈ 47.1 µg/mL) | 50 (≈ 23.6 µg/mL) | 50 (≈ 23.6 µg/mL) | –
COC(=O)c1cc2c3ccccc3n(Cc3ccc(Br)cc3)c2c(-c2cn(C(C)=O)c3ccccc23)n1 | > 100 | > 100 | > 100 | > 100 | –
OCc1cc2c3ccccc3n(Cc3ccccc3Cl)c2c(-c2c[nH]c3ccccc23)n1 | 25 (≈ 10.9 µg/mL) | > 100 | 50 (≈ 21.9 µg/mL) | 25 (≈ 10.9 µg/mL) | –
Cc1ccc(Cn2c3ccccc3c3cc(CO)nc(-c4c[nH]c5ccccc45)c32)cc1 | 25 (≈ 10.4 µg/mL) | 25 (≈ 10.4 µg/mL) | 25 (≈ 10.4 µg/mL) | 12.5 (≈ 5.22 µg/mL) | –
OCc1cc2c3ccccc3n(Cc3ccc(F)cc3)c2c(-c2c[nH]c3ccccc23)n1 | 6.25 (≈ 2.63 µg/mL) | 3.12 (≈ 1.32 µg/mL) | 3.12 (≈ 1.32 µg/mL) | 6.25 (≈ 2.63 µg/mL) | Ratio (Staphylococcus aureus [5]): 4; Ratio (Bacillus cereus [6]): 2
OCc1cc2c3ccccc3n(Cc3cccc(Br)c3)c2c(-c2c[nH]c3ccccc23)n1 | 25 (≈ 12.1 µg/mL) | > 100 | 25 (≈ 12.1 µg/mL) | 25 (≈ 12.1 µg/mL) | –
OCc1cc2c3ccccc3n(Cc3cccc(C(F)(F)F)c3)c2c(-c2c[nH]c3ccccc23)n1 | 3.12 (≈ 1.47 µg/mL) | 12.5 (≈ 5.89 µg/mL) | 3.12 (≈ 1.47 µg/mL) | 3.12 (≈ 1.47 µg/mL) | Ratio (Bacillus cereus [6]): 2
COC(=O)c1cc2c([nH]c3ccccc32)c(-c2cn(C(C)=O)c3ccccc23)n1 | > 100 | > 100 | > 100 | > 100 | –
COC(=O)c1cc2c3ccccc3n(Cc3cccc(C)c3)c2c(-c2cn(C(C)=O)c3ccccc23)n1 | > 100 | > 100 | > 100 | > 100 | –
COC(=O)c1cc2c3ccccc3n(Cc3ccccc3Br)c2c(-c2cn(C(C)=O)c3ccccc23)n1 | > 100 | > 100 | > 100 | > 100 | –
COC(=O)c1cc2c3ccccc3n(Cc3ccc(F)cc3)c2c(-c2cn(C(C)=O)c3ccccc23)n1 | > 100 | > 100 | > 100 | > 100 | –
Cc1cccc(Cn2c3ccccc3c3cc(CO)nc(-c4c[nH]c5ccccc45)c32)c1 | 3.12 (≈ 1.3 µg/mL) | 100 (≈ 41.8 µg/mL) | 3.12 (≈ 1.3 µg/mL) | 3.12 (≈ 1.3 µg/mL) | Ratio (Bacillus cereus [6]): 2
COC(=O)c1cc2c3ccccc3n(Cc3ccccc3F)c2c(-c2cn(C(C)=O)c3ccccc23)n1 | > 100 | > 100 | > 100 | > 100 | –
COC(=O)c1cc2c3ccccc3n(Cc3ccc(Cl)cc3)c2c(-c2cn(C(C)=O)c3ccccc23)n1 | > 100 | > 100 | > 100 | > 100 | –

Structure (SMILES) | MIC (Staphylococcus aureus [1]) [µM] | MIC (Staphylococcus aureus [2]) [µM] | MIC (Bacillus cereus [3]) [µM] | MIC (Ralstonia solanacearum [4]) [µM] | also measured
OCc1cc2c3ccccc3n(Cc3cccc(Cl)c3)c2c(-c2c[nH]c3ccccc23)n1 | 25 (≈ 10.9 µg/mL) | > 100 | 25 (≈ 10.9 µg/mL) | 50 (≈ 21.9 µg/mL) | –
OCc1cc2c3ccccc3n(Cc3ccccc3)c2c(-c2c[nH]c3ccccc23)n1 | 12.5 (≈ 5.04 µg/mL) | 100 (≈ 40.3 µg/mL) | 12.5 (≈ 5.04 µg/mL) | 12.5 (≈ 5.04 µg/mL) | –
OCc1cc2c3ccccc3n(Cc3ccccc3F)c2c(-c2c[nH]c3ccccc23)n1 | 25 (≈ 10.5 µg/mL) | > 100 | 50 (≈ 21.1 µg/mL) | 25 (≈ 10.5 µg/mL) | –
OCc1cc2c3ccccc3n(Cc3ccc(Br)cc3)c2c(-c2c[nH]c3ccccc23)n1 | 3.12 (≈ 1.51 µg/mL) | 3.12 (≈ 1.51 µg/mL) | 3.12 (≈ 1.51 µg/mL) | 1.56 (≈ 0.754 µg/mL) | Ratio (Staphylococcus aureus [5]): 4; Ratio (Bacillus cereus [6]): 2; Ratio (Ralstonia solanacearum [7]): 16; Activity (Staphylococcus aureus [8]): Active; Activity (Staphylococcus aureus [9]): Active; Activity (Staphylococcus aureus [10]): Active; Activity (Staphylococcus aureus [11]): Active; pKd (Calf thymus DNA): 6.26; Ka (Calf thymus DNA; Bos taurus): 1.81 ×10⁶ /M
COC(=O)c1cc2c3ccccc3n(Cc3cccc(Br)c3)c2c(-c2cn(C(C)=O)c3ccccc23)n1 | > 100 | > 100 | > 100 | > 100 | –
O=C(O)c1cn(C2CC2)c2cc(N3CCNCC3)c(F)cc2c1=O [CIPROFLOXACIN] | 3.12 (≈ 1.04 µg/mL) | 12.5 (≈ 4.14 µg/mL) | 6.25 (≈ 2.07 µg/mL) | 3.12 (≈ 1.04 µg/mL) | –
OCc1cc2c3ccccc3n(Cc3ccc(C(F)(F)F)cc3)c2c(-c2c[nH]c3ccccc23)n1 | 25 (≈ 11.8 µg/mL) | 25 (≈ 11.8 µg/mL) | 25 (≈ 11.8 µg/mL) | 25 (≈ 11.8 µg/mL) | –
OCc1cc2c3ccccc3n(Cc3ccc(Cl)cc3)c2c(-c2c[nH]c3ccccc23)n1 | 25 (≈ 10.9 µg/mL) | 50 (≈ 21.9 µg/mL) | 12.5 (≈ 5.47 µg/mL) | 12.5 (≈ 5.47 µg/mL) | –
OCc1cc2c3ccccc3n(Cc3ccccc3Br)c2c(-c2c[nH]c3ccccc23)n1 | 12.5 (≈ 6.03 µg/mL) | > 100 | 25 (≈ 12.1 µg/mL) | 50 (≈ 24.1 µg/mL) | –
COC(=O)c1cc2c3ccccc3n(Cc3ccccc3)c2c(-c2cn(C(C)=O)c3ccccc23)n1 | > 100 | > 100 | > 100 | > 100 | –
COC(=O)c1cc2c3ccccc3n(Cc3ccccc3C)c2c(-c2cn(C(C)=O)c3ccccc23)n1 | > 100 | > 100 | 100 (≈ 48.8 µg/mL) | > 100 | –
COC(=O)c1cc2c3ccccc3n(Cc3ccc(C)cc3)c2c(-c2cn(C(C)=O)c3ccccc23)n1 | > 100 | > 100 | > 100 | > 100 | –
COC(=O)c1cc2c3ccccc3n(Cc3ccccc3Cl)c2c(-c2cn(C(C)=O)c3ccccc23)n1 | 100 (≈ 50.8 µg/mL) | > 100 | > 100 | > 100 | –
OCc1cc2c3ccccc3n(Cc3cccc(F)c3)c2c(-c2c[nH]c3ccccc23)n1 | 25 (≈ 10.5 µg/mL) | > 100 | 50 (≈ 21.1 µg/mL) | 50 (≈ 21.1 µg/mL) | –
COC(=O)c1cc2c3ccccc3n(Cc3cccc(Cl)c3)c2c(-c2cn(C(C)=O)c3ccccc23)n1 | > 100 | > 100 | > 100 | > 100 | –
COC(=O)c1cc2c3ccccc3n(Cc3ccccc3C(F)(F)F)c2c(-c2cn(C(C)=O)c3ccccc23)n1 | > 100 | > 100 | > 100 | > 100 | –
Cc1ccccc1Cn1c2ccccc2c2cc(CO)nc(-c3c[nH]c4ccccc34)c21 | 25 (≈ 10.4 µg/mL) | > 100 | 50 (≈ 20.9 µg/mL) | 12.5 (≈ 5.22 µg/mL) | –
